Values after ≈ are worked out from the molar mass of the structure shown.
Experiments:
MCF7 = experiment: Cytotoxicity against human MCF7 cells after 48 hrs by SRB assay; type: functional; settings: MCF7, 48 h; for CC50: read-out: LC50 (the source's name)
Summary of the method: (§1)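 In vitro: human lung H-460 and human breast MCF-7 cell lines exposed to drugs for 48 h. Growth read by sulforhodamine B (SRB) staining.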

NCI-H460 = experiment: Cytotoxicity against human H460 cells after 48 hrs by SRB assay; type: functional; settings: NCI-H460, 48 h; for CC50: read-out: LC50 (the source's name); summary of the method: as §1
L1210 = experiment: Cytotoxicity against cultured mouse L1210 cells

| Structure (SMILES) | GI50 (MCF7) [µM] | TGI (MCF7) [µM] | CC50 (MCF7) [µM] | GI50 (NCI-H460) [µM] | TGI (NCI-H460) [µM] | CC50 (NCI-H460) [µM] | ID50 (L1210) [µg/mL] |
| --- | --- | --- | --- | --- | --- | --- | --- |
| C[C@@H]1O[C@@H](O[C@H]2CC[C@H](O[C@@]3(C)CC(=O)c4c(ccc5c4C(=O)c4ccc([C@H]6C[C@H]7O[C@H]8CC(=O)[C@H](C)O[C@H]8O[C@@H]7[C@@H](C)O6)c(O)c4C5=O)C3)O[C@H]2C)C=CC1=O [MOROMYCIN A] | 25.1 | 38.9 | 55 | 18.7 | 51.2 | 69.1 |  |
| C[C@@H]1O[C@@H](O[C@H]2CC[C@H](O[C@@]3(C)CC(=O)[C@]4(O)C5=C(C=C[C@]4(O)C3)C(=O)c3c(ccc([C@H]4C[C@H]6O[C@H]7CC(=O)[C@H](C)O[C@H]7O[C@@H]6[C@@H](C)O4)c3O)C5=O)O[C@H]2C)C=CC1=O [SAQUAYAMYCIN B] | 15.2 | 21.3 | 28.1 | 12.2 | 26.5 | 34.3 |  |
| CC[C@@]1(O)C[C@H](O[C@H]2C[C@H](N(C)C)[C@H](O[C@H]3C[C@@H]4O[C@H]5CC(=O)[C@@H](C)O[C@H]5O[C@@H]4[C@H](C)O3)[C@H](C)O2)c2c(cc3c(c2O)C(=O)c2c(O)cccc2C3=O)[C@H]1C(=O)OC [ACLACINOMYCIN B] |  |  |  |  |  |  | 0.24 (≈ 0.296 µM) |
| C[C@@H]1O[C@H]2O[C@@H]3[C@@H](C)O[C@@H](c4ccc5c(c4O)C(=O)c4ccc6c(c4C5=O)C(=O)C[C@](C)(O)C6)C[C@H]3O[C@H]2CC1=O [MOROMYCIN B] | 5.6 | 9.2 | 16.3 | 4.1 | 14.1 | 52.3 |  |
| CC[C@@]1(O)C[C@H](O[C@H]2C[C@H](N(C)C)[C@H](O[C@H]3C[C@H](O)[C@H](O[C@H]4CCC(=O)[C@H](C)O4)[C@H](C)O3)[C@H](C)O2)c2c(cc3c(c2O)C(=O)c2c(O)cccc2C3=O)[C@H]1C(=O)OC [ACLARUBICIN] |  |  |  |  |  |  | 0.12 (≈ 0.148 µM) |

From ChEMBL document CHEMBL1156577, “Moromycins A and B, isolation and structure elucidation of C-glycosylangucycline-type antibiotics from Streptomyces sp. KY002” (2008)
